According to ChEMBL document CHEMBL4354826, “Structure-Based Discovery of SD-36 as a Potent, Selective, and Efficacious PROTAC Degrader of STAT3 Protein” (J Med Chem, 2019):
Active and inactive are the calls of the source. No cut-off for these calls is given here.

Assays:
[1] = tested on: Mus musculus; experiment: In vivo degradation of STAT3 in CD1 mouse at 25 mg/kg, iv measured upto 48 hrs by Western blot analysis; assay type: functional, organism-based
Procedure, shortened: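 Female CD-1 mice given a single intravenous dose in 10% PEG400 + 90% PBS, or vehicle. Euthanized at set time points. Spleen harvested and lysates immunoblotted for STAT3.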

[2] = organism: Homo sapiens; experiment: Selectivity index, ratio of protac activity at CRBN/STAT1 in human MOLM16 cells to protac activity at CRBN/STAT3 in human MOLM16 cells; assay type: cell-based
Procedure, shortened: (§1)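 Molm-16 cells treated 4 h with compound at 0.01–10 μM, or controls at 10 μM. Western blot of lysates: SDS–PAGE, PVDF, 1 h block in 5% blocker/TBST, primary and secondary antibodies, chemiluminescent detection. STAT1, -2, -4, -5A/B and -6 levels read against STAT3 to give degradation selectivity.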

[3] = tested on: Mus musculus; experiment: In vivo degradation of STAT3 in SCID mouse xenografted with MOLM-16 cells at 50 mg/kg, iv measured upto 1 hr by Western blot analysis relative to control; assay type: functional
Procedure, shortened: (§2)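 SCID mice bearing subcutaneous Molm-16 tumors (3 × 10^6 cells in Matrigel; treated at ~150 mm3) given a single intravenous dose in 10% PEG400 + 90% PBS, or vehicle. Tumors harvested at time points. Lysates immunoblotted for total STAT3 and pSTAT3 Y705, compared with vehicle control.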

[4] = molecular target: T1, Protein cereblon/Signal transducer and activator of transcription 5B (Homo sapiens) (UniProt P51692+Q96SW2); experiment: Protac activity at CRBN/STAT5B in human SUDHL1 cells assessed as degradation of STAT5B at 0.01 to 10 uM incubated for 18 hrs by Western blot analysis; assay type: cell-based
T1 sequence (P51692 whole entry, looked up): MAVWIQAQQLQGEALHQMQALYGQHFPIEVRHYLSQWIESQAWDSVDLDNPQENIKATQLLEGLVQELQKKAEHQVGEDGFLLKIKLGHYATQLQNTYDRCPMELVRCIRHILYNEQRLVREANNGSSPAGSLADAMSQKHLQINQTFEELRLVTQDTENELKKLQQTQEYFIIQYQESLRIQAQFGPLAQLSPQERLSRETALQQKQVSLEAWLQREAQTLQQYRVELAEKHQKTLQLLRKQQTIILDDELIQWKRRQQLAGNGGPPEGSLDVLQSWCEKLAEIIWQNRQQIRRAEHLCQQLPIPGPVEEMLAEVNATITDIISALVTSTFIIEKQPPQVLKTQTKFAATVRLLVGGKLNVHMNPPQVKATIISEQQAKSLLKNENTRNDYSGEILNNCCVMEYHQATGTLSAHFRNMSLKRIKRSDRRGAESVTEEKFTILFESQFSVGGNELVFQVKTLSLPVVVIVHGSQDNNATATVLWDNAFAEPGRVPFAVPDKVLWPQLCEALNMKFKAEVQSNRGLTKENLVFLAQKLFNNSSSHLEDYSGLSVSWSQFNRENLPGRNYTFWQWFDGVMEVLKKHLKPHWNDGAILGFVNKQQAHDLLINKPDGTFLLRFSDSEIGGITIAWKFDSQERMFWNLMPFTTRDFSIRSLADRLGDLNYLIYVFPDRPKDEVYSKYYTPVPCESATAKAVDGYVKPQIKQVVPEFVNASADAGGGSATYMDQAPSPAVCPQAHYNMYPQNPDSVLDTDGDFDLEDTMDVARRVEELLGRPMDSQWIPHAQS
T1 sequence (Q96SW2 whole entry, looked up): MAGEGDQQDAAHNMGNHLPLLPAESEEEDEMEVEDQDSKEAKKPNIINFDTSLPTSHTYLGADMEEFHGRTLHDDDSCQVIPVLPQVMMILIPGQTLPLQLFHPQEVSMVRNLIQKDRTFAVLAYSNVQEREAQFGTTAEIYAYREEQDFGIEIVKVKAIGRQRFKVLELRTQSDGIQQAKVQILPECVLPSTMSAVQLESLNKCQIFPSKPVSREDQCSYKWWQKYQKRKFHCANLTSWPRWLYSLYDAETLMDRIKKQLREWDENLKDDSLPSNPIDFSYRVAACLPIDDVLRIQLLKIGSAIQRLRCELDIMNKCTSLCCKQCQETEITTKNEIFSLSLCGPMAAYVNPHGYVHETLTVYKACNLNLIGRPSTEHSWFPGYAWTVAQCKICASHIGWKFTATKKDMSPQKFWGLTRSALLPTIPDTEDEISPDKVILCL
Procedure, shortened: (§3)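 SU-DHL-1 cells treated 18 h with test compound at 0.01–10 μM, or control compounds at 10 μM. Lysates separated by SDS–PAGE, transferred to PVDF, blocked 1 h in 5% blocker/TBST, probed for each STAT protein, and detected by chemiluminescence.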

[5] = organism: Homo sapiens; experiment: Selectivity index, ratio of protac activity at CRBN/STAT5A in human MOLM16 cells to protac activity at CRBN/STAT3 in human MOLM16 cells; assay type: cell-based; procedure, shortened: as §1
[6] = organism: Homo sapiens; experiment: Selectivity index, ratio of protac activity at CRBN/STAT2 in human SUDHL1 cells to protac activity at CRBN/STAT3 in human SUDHL1 cells; assay type: cell-based
Procedure, shortened: (§4)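 SU-DHL-1 cells treated 18 h with compound at 0.01–10 μM, or controls at 10 μM. Immunoblotting used SDS–PAGE, PVDF transfer, 1 h block in 5% blocker/TBST, primary and secondary antibodies and chemiluminescence. Levels of other STAT family members compared with STAT3 to express degradation selectivity.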

[7] = organism: Homo sapiens; experiment: Selectivity index, ratio of protac activity at CRBN/STAT5A in human SUDHL1 cells to protac activity at CRBN/STAT3 in human SUDHL1 cells; assay type: cell-based; procedure, shortened: as §4
[8] = molecular target: Protein cereblon/Signal transducer and activator of transcription 2 (Homo sapiens) (UniProt Q96SW2+P52630); experiment: Protac activity at CRBN/STAT2 in human SUDHL1 cells assessed as degradation of STAT2 at 0.01 to 10 uM incubated for 18 hrs by Western blot analysis; assay type: cell-based; procedure, shortened: as §3
Protein cereblon/Signal transducer and activator of transcription 2 (Homo sapiens), sequence (P52630 whole entry, looked up, the tested form may be a part): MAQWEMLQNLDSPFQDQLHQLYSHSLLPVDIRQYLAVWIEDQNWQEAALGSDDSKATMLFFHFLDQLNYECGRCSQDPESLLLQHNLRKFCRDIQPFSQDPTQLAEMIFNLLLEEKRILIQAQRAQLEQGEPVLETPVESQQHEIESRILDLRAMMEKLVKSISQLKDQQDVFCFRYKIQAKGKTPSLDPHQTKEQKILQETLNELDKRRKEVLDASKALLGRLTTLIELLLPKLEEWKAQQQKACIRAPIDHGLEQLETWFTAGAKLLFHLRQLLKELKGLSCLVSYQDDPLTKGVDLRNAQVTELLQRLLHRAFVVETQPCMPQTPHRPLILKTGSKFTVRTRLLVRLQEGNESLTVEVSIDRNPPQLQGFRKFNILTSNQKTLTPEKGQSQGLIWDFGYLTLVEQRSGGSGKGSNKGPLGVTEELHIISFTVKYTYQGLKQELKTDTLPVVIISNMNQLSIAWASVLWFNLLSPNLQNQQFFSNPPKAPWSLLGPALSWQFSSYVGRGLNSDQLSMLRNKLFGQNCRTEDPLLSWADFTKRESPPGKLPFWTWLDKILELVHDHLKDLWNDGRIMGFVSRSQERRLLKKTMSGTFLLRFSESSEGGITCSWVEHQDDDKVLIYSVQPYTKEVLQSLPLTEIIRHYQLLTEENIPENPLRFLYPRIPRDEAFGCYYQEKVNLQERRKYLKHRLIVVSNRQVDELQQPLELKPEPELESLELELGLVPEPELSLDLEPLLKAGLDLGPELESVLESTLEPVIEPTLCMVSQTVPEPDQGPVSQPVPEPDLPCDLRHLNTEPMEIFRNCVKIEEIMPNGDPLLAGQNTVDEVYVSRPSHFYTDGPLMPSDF
Protein cereblon/Signal transducer and activator of transcription 2 (Homo sapiens), sequence (Q96SW2 whole entry, looked up, the tested form may be a part): as the sequence (Q96SW2 whole entry, looked up) above

[9] = molecular target: T2, Signal transducer and activator of transcription 4 (Homo sapiens, UniProt Q14765); experiment: Binding affinity to recombinant human His/SUMO-tagged STAT4 (133 to 705 residues) expressed in Escherichia coli Rosetta (DE3) incubated for 1 hr by fluorescence polarization assay
T2 sequence (Q14765 whole entry): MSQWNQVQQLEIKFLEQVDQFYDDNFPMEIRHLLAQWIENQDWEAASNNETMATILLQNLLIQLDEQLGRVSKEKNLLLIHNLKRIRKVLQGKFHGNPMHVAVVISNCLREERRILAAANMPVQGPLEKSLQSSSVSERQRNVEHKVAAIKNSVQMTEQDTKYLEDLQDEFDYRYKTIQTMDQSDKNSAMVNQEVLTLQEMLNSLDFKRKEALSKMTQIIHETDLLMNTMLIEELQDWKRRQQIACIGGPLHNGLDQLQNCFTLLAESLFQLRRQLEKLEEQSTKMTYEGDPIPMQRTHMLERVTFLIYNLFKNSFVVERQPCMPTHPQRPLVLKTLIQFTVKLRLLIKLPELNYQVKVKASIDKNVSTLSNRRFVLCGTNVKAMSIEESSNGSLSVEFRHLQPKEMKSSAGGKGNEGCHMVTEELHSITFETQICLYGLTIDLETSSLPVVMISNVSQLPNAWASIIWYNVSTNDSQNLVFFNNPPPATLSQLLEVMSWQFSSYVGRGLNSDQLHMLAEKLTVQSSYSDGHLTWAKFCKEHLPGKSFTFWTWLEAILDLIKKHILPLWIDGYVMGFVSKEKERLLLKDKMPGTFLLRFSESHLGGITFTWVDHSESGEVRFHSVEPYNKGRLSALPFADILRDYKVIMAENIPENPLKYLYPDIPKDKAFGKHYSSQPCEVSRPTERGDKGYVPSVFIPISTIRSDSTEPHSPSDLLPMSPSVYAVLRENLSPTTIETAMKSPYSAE

[10] = molecular target: T1, Protein cereblon/Signal transducer and activator of transcription 5B (Homo sapiens); experiment: Protac activity at CRBN/STAT5B in human MOLM16 cells assessed as degradation of STAT5B at 0.01 to 10 uM incubated for 4 hrs by Western blot analysis; assay type: cell-based
Procedure, shortened: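 Molm-16 cells treated 4 h with test compound at 0.01–10 μM, or control compounds at 10 μM. Lysates separated by SDS–PAGE, transferred to PVDF, blocked 1 h in 5% blocker/TBST, probed for each STAT protein, and detected by chemiluminescence.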

[11] = organism: Homo sapiens; experiment: Selectivity index, ratio of protac activity at CRBN/STAT6 in human MOLM16 cells to protac activity at CRBN/STAT3 in human MOLM16 cells; assay type: cell-based; procedure, shortened: as §1
[12] = tested on: Mus musculus; experiment: In vivo degradation of phosphorylated STAT3 Y705 in SCID mouse xenografted with MOLM-16 cells at 50 mg/kg, iv measured upto 1 hr by Western blot analysis relative to control; assay type: functional; procedure, shortened: as §2

`NC(=O)CC[C@H](NC(=O)[C@@H]1CC[C@@H]2CCN(C(=O)CCCCCC#Cc3cccc4c3CN(C3CCC(=O)NC3=O)C4=O)C[C@H](NC(=O)c3cc4cc(C(F)(F)P(=O)(O)O)ccc4[nH]3)C(=O)N21)C(=O)NC(c1ccccc1)c1ccccc1` (some centres not stated) was tested, and the Activity [1] was “Active”, the Ratio [2] was greater than 100 and the Activity [3] was greater than 95%. The Activity [4] was “inactive”, the Ratio [5] was greater than 100 and the Ratio [6] was greater than 100. The Ratio [7] was greater than 100, the Activity [8] was “inactive” and the Kd [9] was 1000 nM. For the same compound, the Activity [10] was “inactive”, the Ratio [11] was greater than 100 and the Activity [12] was greater than 90%.
